The data set is described as follows: Toxicity liver stage against HepG2, at 10uM. The format is cell-based. Details: test concentration 10 uM, cell line HepG2-A16-CD81EGFP. The following applies: human, HepG2-A16-CD81EGFP cells; read-out: INHIBITION
The procedure, abridged:
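Uninfected HepG2-A16-CD81EGFP cells, 3 × 10^3 per well, 1536-well, plated on prespotted compound at 10 μM final, parasite-free screening media added to match infected plates; puromycin 10 μM positive, DMSO 0.5% negative; run in parallel with 48 h PbLuc assay at 37 °C, 5% CO2; viability by CellTiter-Glo luminescence, normalized to controls.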
As to `O=C1O[C@@H]2CN(Cc3ccsc3)C[C@@H]2N1Cc1ccccn1`, the cytotoxicity at 10 µM was 9.77%.
As for `C[C@@H]1CN(CC(C)(C)N2CCCCC2)C[C@@]1(O)C1CC1`, the figure is -0.519%; as for `COc1ccccc1CN(Cc1cccs1)S(=O)(=O)N(C)C(C)C`, -46.7%; as for `NC(=O)CSCCC(=O)NCC1CC1`, 6.2%.
Next, `Cc1noc(COCC(=O)Nc2ccc(Br)c(C)n2)n1`: 6.19%; `CCc1ocnc1C(=O)N1CCOC(c2nc(C(C)C)n[nH]2)C1` (configuration not stated): 7.43%; `NC(=O)CSc1nnc2n1N=CN(c1ccccc1F)C2`: -3.78%.
Next, `COCCc1noc(CNC(=O)C2CC(=O)N(C(C)(C)C)C2)n1` (configuration not stated): 3.77%; `Cc1cccc2c1nc1n2[C@@H](CNC(=O)c2cncnc2)COC1`: 1.53%; `NC(=O)CN1CCC(OCc2ccc(Cl)c(Cl)c2)CC1`: -0.497%.
For `Cc1ccc(N2CCCC(NCc3cccc4c3OCCO4)C2)nn1` (configuration not stated), the cytotoxicity at 10 µM is -1.69%.
In the case of `COc1ccc(C(N)=O)cc1NCc1ncc(C(C)(C)C)o1`, the cytotoxicity at 10 µM is -8.2%.
For `CCOc1ccnc(N2CCN(Cc3ncccc3C)CC2)n1`, the cytotoxicity at 10 µM is -7.32%.
For the molecule `O=C(c1cnco1)N1C[C@@H](O)[C@H](Oc2cccc(F)c2)C1`, the cytotoxicity at 10 µM was -17.5%.
Next, `COc1cccc(S(=O)(=O)Cc2cc(C)on2)c1`: 4.03%; `O=C(CC1CCCC1)Nc1ccc(-n2cc(Cl)cn2)nc1`: -56.3%.
Next, `CNC(=O)COC1COC2(CCN(Cc3cccnc3)CC2)C1` (configuration not stated): 6.53%; `CSC(C)C(=O)NCc1ccnc(N2CCN(C)CC2)c1` (configuration not stated): -15.3%.
For the molecule `OC1(CN2CCCC(Cn3cncn3)C2)CCCCC1` (configuration not stated), the cytotoxicity at 10 µM worked out at 2.96%.
Next, `CCN(CC)S(=O)(=O)c1ccc2c(c1)N(Cc1ccccn1)C(=O)CS2`: 3.51%; `CN(C)C(=O)[C@H]1C[C@@H]2CCN(C3CCOCC3)C[C@H]2O1`: -4.15%; `Cc1nc(C(=O)N(CC2CCCO2)c2ccncc2)cs1` (configuration not stated): -7.3%.
As for `CC(NC(=O)NCC1(c2ccc(F)cc2)CCC1)c1nncn1C` (configuration not stated), the figure is -3.59%.
For the molecule `O=C(c1ccc(=O)[nH]c1)N1CCCC1c1nc2cc(F)ccc2[nH]1` (configuration not stated), the cytotoxicity at 10 µM was 14.3%.
As for `OC1(CN2CCCCC2)CCN(c2cc(C(F)(F)F)ccn2)C1` (configuration not stated), the figure is -2.22%.
Consider `O=C(c1cc(F)ccc1F)C1CCN(C(=O)c2ccc(=O)[nH]n2)CC1`, for which the cytotoxicity at 10 µM turned out to be 3.42%.
Next, `Cc1nc(CNC(=O)NCC(O)c2ccc(F)cc2)cs1` (configuration not stated): -10.4%; `Cc1nc2c(NC(CC(C)(C)C)c3cccnc3)ncnc2o1` (configuration not stated): 4.24%; `O=C(Cc1csc(-c2ccccc2F)n1)NCc1cccc(C(=O)O)c1`: -5.48%.
For the molecule `CCc1nccn1C1CCCN(C(=O)c2cnc3ccccc3n2)C1` (configuration not stated), the cytotoxicity at 10 µM was -4.61%.
As for `COCCN1CCN(CCS(=O)(=O)c2cccc(OC)c2)CC1`, the figure is -1.33%.
Next, `Cc1ccc(C(=O)N2CCC(c3noc(-c4cccnc4)n3)CC2)cn1`: 2.6%; `Cc1nn(C)c2nc(N(CCN(C)C)C3CCCC3)sc12`: -1.93%; `Cc1ccc(C)n1-c1c(C(=O)NCC(c2ccsc2)N(C)C)cnn1C` (configuration not stated): 17.1%.
On to `CSCCCN1CCc2nc(N(C)C)nc(N3CCC(O)CC3)c2C1`, for which the cytotoxicity at 10 µM was -4.67%.
Take `CCn1c(CN(C)C(=O)c2ccc(OC)nc2)nc2ccccc21`: the cytotoxicity at 10 µM was -6.23%.
For `Cn1ccnc1CN1CCCC1c1noc(C2CC2)n1` (configuration not stated), the cytotoxicity at 10 µM amounted to 0.265%.
As for `CC(C)c1nccn1C(C)C(=O)NCc1noc(Cc2cccs2)n1` (configuration not stated), the figure is -4.91%.
Next, `CC(C)[C@@H]1CN(CC(=O)NCc2ccco2)C[C@H]1NS(=O)(=O)N(C)C`: 6.11%; `CN(C)C(C(=O)N1CCC(CCO)CC1)c1ccccc1F` (configuration not stated): 5.88%.
Turning to `Cc1cc(NC(=O)CN2CCCC2c2noc(C)n2)n(C(C)(C)C)n1` (configuration not stated), the cytotoxicity at 10 µM was 1.53%.
Next, `Cc1ccc2cc(C(=O)N3CCC(Nc4cccnn4)CC3)[nH]c2c1`: -21%.
As for `COCCNC(=O)[C@@]12CCO[C@@H]1CCN(Cc1c(C)noc1C)C2`, the figure is -2.45%; as for `CC(C)CN1CCC2(CC1)CN(C(=O)C(C)C)C2`, -2.16%; as for `CNCc1cn(CC2CCN(CC(C)(C)CN3CCCC3)CC2)nn1`, -1.58%.
For `Oc1cc(C2CCCCN2C2CCCC2)nc(-c2ccncc2)n1` (configuration not stated), the cytotoxicity at 10 µM turned out to be 5.94%.
As for `FC(F)(F)COCCN1CCN(c2ccc3nncn3n2)CC1`, the figure is -7.77%; as for `Cn1cc(CNC[C@H]2Cn3ccnc3CO2)c2ccccc21`, -1.91%; as for `N#Cc1ccc(CN(CC(N)=O)C2CCCC2)cc1`, 38%.
Next, `Cc1nnc(C(C)Nc2cccc(COCCOC(C)C)c2)o1` (configuration not stated): 2.29%.
As for `Cc1ccc(O)c(C(=O)N2CCOCC2c2c(C)nn(C)c2C)c1` (configuration not stated), the figure is -8.53%.
For the molecule `O=C(c1cccnc1)N1CCC(c2nc(O)cc(-c3ccncc3)n2)C1` (configuration not stated), the cytotoxicity at 10 µM was -20.8%.
With `Cc1ccccc1C(CC(=O)NCc1n[nH]c(N)n1)c1ccccc1` (configuration not stated), the cytotoxicity at 10 µM is 8.8%.
With `CCSCc1nc(O)c2nnn(C3CCN(Cc4ccco4)CC3)c2n1`, the cytotoxicity at 10 µM is 8.79%.
Next, `Cc1ccc2nc(C3CCN(CCO)CC3)nn2c1`: -1.23%; `CCC(SC)C(=O)N1CCC(n2cccn2)CC1` (configuration not stated): -45.8%; `O=C(c1coc2ccccc12)N1CCCC1`: -1.15%.
For `O=C(Nc1cc(CCC2CCN(CCO)CC2)ccn1)c1ccccn1`, the cytotoxicity at 10 µM is -4.03%.
Next, `CCOc1ccc(C(=O)N2CCCC(n3nc(C)nc3C)C2)cc1` (configuration not stated): -4.34%; `CN1CCC(c2cccc(Cc3ccc(C(F)(F)F)cc3)n2)CC1`: 3%; `Cc1cccc2c1OCCCC2NCc1nnc2n1CCCCC2` (configuration not stated): -0.699%.
As for `Cc1nc(N2CC[C@@H](NC(=O)c3cnccn3)[C@H](O)C2)c2ccsc2n1`, the figure is 38.6%; as for `CC(NC(=O)CCC(=O)c1cccs1)c1nnc2n1CCC2` (configuration not stated), -15.1%; as for `O=C(CC1COCCN1C(=O)c1cscn1)c1ccccc1` (configuration not stated), 6.24%.
Regarding `CCc1nc2c(N3CCCC(c4nccn4CCOC)C3)ncnc2o1` (configuration not stated), the cytotoxicity at 10 µM was -11.2%.
As for `O=C(c1cncs1)N1CCOC(c2cc(CCO)[nH]n2)C1` (configuration not stated), the figure is -0.49%; as for `Cc1ncccc1Oc1cncc(C2CCCN2Cc2cncn2C)n1` (configuration not stated), -32.8%.
As to `CSc1nnc(C2CCN(C(=O)N3CCCC3)CC2)n1C`, the cytotoxicity at 10 µM came to 2.11%.
Next, `O=C(NCCO)Nc1c(F)cc(F)cc1-c1ccccc1`: -1.99%.
With `CCN(CC1CCOC1)C(=O)c1ccccc1S(=O)(=O)CC` (configuration not stated), the cytotoxicity at 10 µM was -2.15%.
As for `Cc1ccccc1OC1CN(Cc2c(C)nc3ccccn23)C1`, the figure is 43.3%; as for `Cc1cccc(-c2nnc(C(C)NCCn3cc(C)cn3)o2)c1` (configuration not stated), -8.32%.
Next, `CCN(Cc1ccco1)C(=O)NCc1nnc2n1CCC2`: -10.3%; `COc1c(C2CCCN2C(=O)c2cccc(C)n2)c(C)nn1C` (configuration not stated): -7.52%; `Cc1ccc(F)c(C(=O)N2C[C@@H](C(=O)O)[C@H](c3ccccc3)C2)c1Cl`: -6.06%.
On to `O=C(Cc1ccsc1)N1C[C@@H]2COC[C@]2(COc2cccnc2)C1`, for which the cytotoxicity at 10 µM was -99.3%.
As for `O=C(Nc1cncc(Br)c1O)c1ccon1`, the figure is 15.4%; as for `Cc1ccc(CNC(C)c2ccc(OCC(=O)NC3CC3)cc2)o1` (configuration not stated), 2.07%.
As to `CC[C@H]1COCCN1C(=O)c1cnc(N2CCN(C)CC2)nc1C`, the cytotoxicity at 10 µM was -12.4%.
Turning to `Cc1ccc(C(=O)Nc2ccn(CCC(N)=O)n2)cc1`, the cytotoxicity at 10 µM came out at 2.42%.
Turning to `O=C(NCCC1CN(C2CCCC2)CCO1)c1cc(=O)[nH]c(=O)[nH]1` (configuration not stated), the cytotoxicity at 10 µM was determined as 0.0145%.
Regarding `c1cnn(C2CN(c3ncnc4[nH]ccc34)C2)c1`, the cytotoxicity at 10 µM is 1.87%.
Next, `CNc1cncc(C2CCCN2S(=O)(=O)c2cccc(F)c2)n1` (configuration not stated): -15.3%.
On to `CCC(CC)c1cc(CNC(=O)N2CCOCC2CC)on1` (configuration not stated), for which the cytotoxicity at 10 µM was -5.59%.
As for `CCC1c2ccsc2CCN1C(=O)NCc1cc[nH]n1` (configuration not stated), the cytotoxicity at 10 µM was -8.88%.
Next, `O=C(Nc1cccnc1)C1CCCN(c2cc(-n3cccn3)ncn2)C1` (configuration not stated): -5.36%.
As for `Cc1ccc(-n2cnc(Cl)c2CO)cc1`, the figure is -0.303%; as for `CC1CN=C(N2CCN(C(=O)Nc3nc(-c4ccccc4)ns3)CC2)S1` (configuration not stated), 10.6%.
Take `Cc1cc(NC2CCc3nc(C(C)C)nn3C2)n2ncnc2n1` (configuration not stated): the cytotoxicity at 10 µM stood at 13.4%.
Next, `CN(C)CCN(C)C(=O)c1cnc2c(c1)nc(-c1ccccc1Cl)n2C`: 9.3%; `CC(=O)N[C@@H]1C[C@H](c2ccc(OCCO)cc2)OC2(CCOCC2)C1`: -21.2%; `Cc1nc(N2CCCC2)nc(C)c1NS(C)(=O)=O`: 1.61%.
For the molecule `c1cn(-c2ccc(CN3CCOC(Cn4cncn4)C3)cc2)cn1` (configuration not stated), the cytotoxicity at 10 µM worked out at 1.25%.
As for `COCC1CC2(CCN(Cc3cnn(C)c3)CC2)CN1C(C)C` (configuration not stated), the figure is 2.91%.
Next, `COc1cc(Nc2c(C#N)c(=O)n(C)c(=O)n2C)cc(OC)c1`: -3.65%; `CC(C)C(=O)N1CCC(Cc2nccnc2Nc2ccccn2)CC1`: -7.08%; `Cc1nccn1C1CCCN(C(=O)c2cc(O)nc3ccccc23)C1` (configuration not stated): -6.9%.

For the origin of these results see ChEMBL document CHEMBL4513216, “Probing the Open Global Health Chemical Diversity Library for Multistage-Active Starting Points for Next-Generation Antimalarials” (ACS Infect Dis, 2020).
